# Measured values published in ChEMBL document CHEMBL1926651, “Design, synthesis, antiviral and cytostatic evaluation of novel isoxazolidine nucleotide analogues with a 1,2,3-triazole linker” (Eur J Med Chem, 2012).
# The source made the active and inactive calls. The rule behind the calls is not given here.
# Legend:
# Human alphaherpesvirus 1 [1] = assay: Antiviral activity against Herpes simplex virus 1 KOS infected in human HEL cells assessed as inhibition of viral plaque formation at 250 uM; assay type: functional, organism-based
# Method in brief: (§1)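 Confluent host cell monolayers were inoculated with 100 CCID50 of virus in the presence of test compound at serial dilutions (250, 50, 10, … μM). Viral cytopathicity was scored once it reached completion in untreated virus-infected controls.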
# Human alphaherpesvirus 2 = assay: Antiviral activity against Herpes simplex virus 2 G infected in human HEL cells assessed as inhibition of viral plaque formation at 250 uM; assay type: functional, organism-based; conditions: strain G
# Human alphaherpesvirus 1 [2] = assay: Antiviral activity against thymidine kinase-deficient acv-resistant Herpes simplex virus 1 KOS infected in human HEL cells assessed as inhibition of viral plaque formation at 250 uM; assay type: functional, organism-based
# Vaccinia virus = assay: Antiviral activity against Vaccinia virus infected in human HEL cells assessed as inhibition of viral plaque formation at 250 uM; assay type: functional, organism-based; conditions: Orthopoxvirus vaccinia; method in brief: as §1
# [3] = tested on: Vesicular stomatitis virus; assay: Antiviral activity against Vesicular stomatitis virus infected in human HEL cells assessed as inhibition of viral plaque formation at 250 uM; assay type: functional, organism-based; method in brief: as §1
# Human betaherpesvirus 5 [4] = assay: Antiviral activity against Human cytomegalovirus AD169 infected in human HEL cells assessed as inhibition of viral plaque formation at 250 uM; assay type: functional, organism-based
# Human betaherpesvirus 5 [5] = assay: Antiviral activity against Human cytomegalovirus Davis infected in human HEL cells assessed as inhibition of viral plaque formation at 250 uM; assay type: functional, organism-based
# Human alphaherpesvirus 3 [6] = assay: Antiviral activity against thymidine kinase-positive Varicella Zoster virus Oka infected in human HEL cells assessed as inhibition of viral plaque formation at 250 uM; assay type: functional, cell-based; conditions: strain Oka vaccine
# Human alphaherpesvirus 3 [7] = assay: Antiviral activity against thymidine kinase-deficient Varicella Zoster virus 07/1 infected in human HEL cells assessed as inhibition of viral plaque formation at 250 uM; assay type: functional, organism-based
# Human respirovirus 3 = assay: Antiviral activity against Parainfluenza-3 virus infected in african green monkey Vero cells assessed as inhibition of viral plaque formation at 250 uM; assay type: functional, organism-based; method in brief: as §1
# [8] = tested on: Mammalian orthoreovirus 1; assay: Antiviral activity against Reovirus-1 infected in african green monkey Vero cells assessed as inhibition of viral plaque formation at 250 uM; assay type: functional, organism-based; method in brief: as §1
# Sindbis virus = assay: Antiviral activity against Sindbis virus infected in african green monkey Vero cells assessed as inhibition of viral plaque formation at 250 uM; assay type: functional, organism-based; method in brief: as §1
# Coxsackievirus B4 [9] = assay: Antiviral activity against Coxsackievirus B4 infected in african green monkey Vero cells assessed as inhibition of viral plaque formation at 250 uM; assay type: functional, organism-based; method in brief: as §1
# Punta Toro virus = assay: Antiviral activity against Punta Toro virus infected in african green monkey Vero cells assessed as inhibition of viral plaque formation at 250 uM; assay type: functional, organism-based
# [10] = tested on: Vesicular stomatitis virus; assay: Antiviral activity against Vesicular stomatitis virus infected in human Hela cells assessed as inhibition of viral plaque formation at 250 uM; assay type: functional, organism-based
# Coxsackievirus B4 [11] = assay: Antiviral activity against Coxsackievirus B4 infected in human HeLa cells assessed as inhibition of viral plaque formation at 250 uM; assay type: functional, organism-based; method in brief: as §1
# [12] = tested on: Respiratory syncytial virus; assay: Antiviral activity against Respiratory syncytial virus infected in human HeLa cells assessed as inhibition of viral plaque formation at 250 uM; assay type: functional, organism-based; method in brief: as §1
# Felid alphaherpesvirus 1 = assay: Antiviral activity against Felid herpesvirus 1 infected in CrFK cells assessed as inhibition of viral plaque formation at 250 uM; assay type: functional, organism-based; method in brief: as §1
# Feline coronavirus = assay: Antiviral activity against Feline coronavirus infected in CrFK cells assessed as inhibition of viral plaque formation at 250 uM; assay type: functional, organism-based; method in brief: as §1
# [13] = tested on: Human immunodeficiency virus 2; assay: Antiviral activity against Human immunodeficiency virus 2 infected in human CEM cells assessed as inhibition of virus-induced giant cell formation after 4 days by microscopic analysis; assay type: functional, organism-based; conditions: CCRF-CEM
# Method in brief: (§2)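 CEM cells at about 3 × 10⁵ cells/cm³ were infected with 100 CCID50/mL of HIV-1(IIIB) or HIV-2(ROD), then seeded into wells holding test compound dilutions. After 4 days at 37 °C, virus-induced giant cell formation was scored microscopically.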
# [14] = tested on: Human immunodeficiency virus 1; assay: Antiviral activity against Human immunodeficiency virus 1 infected in human CEM cells assessed as inhibition of virus-induced giant cell formation after 4 days by microscopic analysis; assay type: functional, organism-based; conditions: CCRF-CEM; method in brief: as §2
# HEL = assay: Cytotoxicity against human HEL cells 3 days by coulter counting; assay type: functional; conditions: 72 h
# Method in brief: (§3)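 Cells were suspended at 300,000–500,000 cells/mL and added 1:1 to compound dilutions. Incubation was at 37 °C, 2 days for L1210 and 3 days for CEM, HeLa and HEL. Cells were counted with a Coulter counter. CC50 is the concentration inhibiting cell proliferation by 50%.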
# HeLa = assay: Cytotoxicity against human HeLa cells 3 days by coulter counting; assay type: functional; conditions: 72 h; method in brief: as §3
# CCRF-CEM = assay: Cytotoxicity against human CEM cells 3 days by coulter counting; assay type: functional; conditions: 72 h; method in brief: as §3
# L1210 = assay: Cytotoxicity against mouse L1210 cells 2 days by coulter counting; assay type: functional; conditions: L1210, 48 h; method in brief: as §3
SMILES,Activity (Human alphaherpesvirus 1 [1]),Activity (Human alphaherpesvirus 2),Activity (Human alphaherpesvirus 1 [2]),Activity (Vaccinia virus),Activity [3],Activity (Human betaherpesvirus 5 [4]),Activity (Human betaherpesvirus 5 [5]),Activity (Human alphaherpesvirus 3 [6]),Activity (Human alphaherpesvirus 3 [7]),Activity (Human respirovirus 3),Activity [8],Activity (Sindbis virus),Activity (Coxsackievirus B4 [9]),Activity (Punta Toro virus),Activity [10],Activity (Coxsackievirus B4 [11]),Activity [12],Activity (Felid alphaherpesvirus 1),Activity (Feline coronavirus),Activity [13],also measured
CCOP(=O)(OCC)[C@@H]1C[C@@H](n2cc(-c3nccn3C)nn2)ON1C,inactive,inactive,inactive,inactive,inactive,inactive,inactive,inactive,inactive,inactive,inactive,inactive,inactive,inactive,inactive,inactive,inactive,inactive,inactive,inactive,Activity [14]: inactive; CC50 (HEL): > 100 µM; CC50 (HeLa): > 250 µM; CC50 (CCRF-CEM): > 250 µM; CC50 (L1210): ≥ 250 µM
CCOP(=O)(OCC)[C@@H]1C[C@H](n2cc(-c3nccn3C)nn2)ON1C,inactive,inactive,inactive,inactive,inactive,inactive,inactive,inactive,inactive,inactive,inactive,inactive,inactive,inactive,inactive,inactive,inactive,inactive,inactive,inactive,Activity [14]: inactive; CC50 (HEL): > 100 µM; CC50 (HeLa): > 250 µM; CC50 (CCRF-CEM): > 250 µM; CC50 (L1210): ≥ 250 µM
CCOP(=O)(OCC)[C@@H]1C[C@@H](n2cc(Cn3cnc4c(N)ncnc43)nn2)ON1C (racemic),inactive,inactive,inactive,inactive,inactive,inactive,inactive,inactive,inactive,inactive,inactive,inactive,inactive,inactive,inactive,inactive,inactive,inactive,inactive,inactive,Activity [14]: inactive; CC50 (HEL): > 100 µM; CC50 (HeLa): > 250 µM; CC50 (CCRF-CEM): > 250 µM; CC50 (L1210): 140 µM
